Test results published in PubChem BioAssay AID463079 (The Scripps Research Institute Molecular Screening Center, 2010).
Screen size: about 330,000 compounds; about 2,000 (0.61%) were called active. The full list was thinned out, with actives kept by preference. Unmarked numbers belong to inactive results.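 The calls were made as follows: active = inhibition above that plate's mean sample inhibition plus 3 SD (cut at about 26% in these data); inactive = the rest.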

Assay: ATP-evoked calcium signal inhibitors, parental CHO, primary screen, counter-screen for OX1R antagonist project, cell-based, fluorescence, Fluo-8 calcium dye (AID 463079);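 also: 0% = ATP-challenged DMSO wells and 100% = DMSO wells without ATP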
Settings: parental CHO-K1, ATP-induced calcium, Fluo-8 fluorescence; at 5.6 µM; stronger effect = higher value
In short: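 Test system: untransfected parental CHO cell line. Compound: one dose, 5.6 µM nominal. Detection: intracellular calcium via Fluo-8 no-wash fluorescent dye. Measure: % inhibition. Benchmarks: ATP-challenged DMSO wells low, unchallenged DMSO wells high.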
With `CC(NC(=S)Nc1ccc(OC(F)F)cc1)c1ccc(F)cc1` (stereo not given) the inhibition was 14.7%.
Compound `Cc1nnc(C)c2c(C)n(N)c(C)c12` has an inhibition of 4.12%.
For `COc1ccc(S(=O)(=O)NCCCCOc2ccc(Cl)cc2)cc1`, the inhibition was 62.1% (active).
Compound `O=C(Nc1ccc2c(c1)OCCO2)c1cnccn1` has an inhibition of -2.07%.
Work on `Cc1cc(C)cc(OCC(=O)Nc2ccc(S(=O)(=O)Nc3ccccn3)cc2)c1` yielded an inhibition of 2.04%.
With `Cc1ccccc1C(=O)NC(=S)NC1CC1` the inhibition was -11.8%.
Work on `C/C(=N/NC(=O)CC(=O)N/N=C(\C)c1ccc([N+](=O)[O-])cc1)c1ccc([N+](=O)[O-])cc1` yielded an inhibition of -3.47%.
With `CSc1nccc(NC(=O)c2ccc(C(C)(C)C)cc2)n1` the inhibition was 33.6% (active).
With `CC1=C/C(=N\OS(=O)(=O)c2ccccc2)C=CC1=O` the inhibition was 46% (active).
For `COC(=O)c1ccc(C(=O)NC2CC(C)(C)Cc3c2cnn3-c2ccc(F)cc2)nc1` (stereo not given), the inhibition was -9.97%.
With `Cc1nc2ccccc2cc1OCc1ccc(F)cc1` the inhibition was 54.1% (active).
For `Cc1ccccc1OCC(=O)Nc1ccc2c(c1)ncn2C`, the inhibition was 17.8%.
For `O=c1c2ccccc2nc2n1C(CSc1ccc(F)cc1)CN2` (stereo not given), the inhibition was -3.49%.
Work on `Cc1cc(C)cc(Oc2nc3c(C)cccn3c(=O)c2/C=C(\C#N)C(=O)NC2CCS(=O)(=O)C2)c1` (stereo not given) yielded an inhibition of -10.7%.
In the case of `CC(NC(=O)C1CCCN(S(=O)(=O)c2ccc(-n3cnnn3)cc2)C1)c1ccc(F)cc1` (stereo not given), the inhibition is reported as -12.5%.
`CCOC(=O)Cn1c(-c2cccnc2Cl)nc2ccccc21` gave an inhibition of 6.66%.
For `C[C@@H](NC(=O)OC(C)(C)C)c1nnc(S(=O)(=O)Cc2ccccc2)o1`, the inhibition was 51.1% (active).
For `O=C(NC(=S)NC1CCSC1=O)c1ccccc1F` (stereo not given), the inhibition was -7.55%.
For `O=C(Cc1ccc(Cl)cc1)NC(=S)Nc1ccccc1O`, the inhibition was 39% (active).
For `CCOC(=O)C1CCN(Cc2c(C(=O)N3CCOCC3)nc3c(C)cccn23)CC1`, the inhibition was -3.54%.
For `CC(=O)N1CCCc2cc(S(=O)(=O)N3CCCC(C(=O)NCc4ccc(Cl)cc4)C3)ccc21` (stereo not given), the inhibition was -11.9%.
`COc1cc(C2OC(c3cc(OC)c(OC)c(OC)c3)C(C)C2C)cc(OC)c1OC` (stereo not given) gave an inhibition of -16.8%.
Work on `CC(C)CC(CC(C)C)=NNC(=O)c1ccc(CSc2nncn2C)cc1` yielded an inhibition of -6.24%.
In the case of `CC(=O)c1c(C)[nH]c(C(=O)OCC(=O)Nc2sc3c(c2C#N)CCCC3)c1C`, the inhibition is reported as 33.6% (active).
`Cc1ccc(S(=O)(=O)Nc2nc(C)cc(-n3nc(C)cc3C)n2)cc1` gave an inhibition of 2.29%.
`CC(=O)Nc1ccc(S(=O)(=O)NCCC(=O)N2CCN(c3ccccc3Cl)CC2)cc1` gave an inhibition of -3.47%.
Work on `O=C(NCCc1c[nH]c2ccc(Cl)cc12)c1ccc([N+](=O)[O-])cc1` yielded an inhibition of 8.94%.
For `Cc1ccc(-c2nnn(CC(=O)N(CCO)C(C(=O)NC(C)(C)C)c3ccncc3)n2)cc1` (stereo not given), the inhibition was -17.6%.
`OC(CNCCc1ccc(Cl)cc1Cl)COc1ccccc1` (stereo not given) showed an inhibition of -7.3%.
`Cc1c(NC(=O)CSc2nnc(-c3cccnc3)n2N)c(=O)n(-c2ccccc2)n1C` showed an inhibition of -5.93%.
For `COc1ccc(C)cc1S(=O)(=O)N1CCN(S(=O)(=O)c2cc(C(=O)O)ccc2C)CC1`, the inhibition was -11.5%.
For `Cc1cc(Br)ccc1NC(=O)c1cnc(N2CCN(c3ccccn3)CC2)c2ccccc12`, the inhibition was -29.1%.
With `CCCCCCCCCCOC(=O)Cn1c(COc2ccc(C)cc2)[n+](C)c2ccccc21` the inhibition was 78.8% (active).
With `COCCCNC(=O)CN1C(=O)CSc2ccc(S(=O)(=O)N3CCOCC3)cc21` the inhibition was -10.9%.
With `CCOC(=O)C1CCCN(C(=O)CSc2nnc3nc(C)cc(C)n23)C1` (stereo not given) the inhibition was -13.2%.
With `CC(C)(C)C(=O)NNC(=O)c1ccc(Oc2cc(Cl)cc(Cl)c2)o1` the inhibition was 0.38%.
`Cc1cccc(-n2c(Cc3cc(=O)[nH]c(=O)[nH]3)nnc2SCC(=O)Nc2cccc(C(F)(F)F)c2)c1` showed an inhibition of -7.28%.
With `NC(N)=N/N=C/c1ccc(OCc2ccc(Cl)cc2Cl)cc1` the inhibition was 64.6% (active).
For `COc1cc(OC)c(N2CC(C(=O)Nc3cc(Cl)ccc3N3CCOCC3)CC2=O)cc1Cl` (stereo not given), the inhibition was -16.6%.
In the case of `FC(F)(F)C1CCCN(c2nsc3ccccc23)C1` (stereo not given), the inhibition is reported as 51.7% (active).
`CCCC(C)NC(=O)C1CCN(C(=O)C2CC(=O)N(c3ccc(C)cc3)C2)CC1` (stereo not given) showed an inhibition of -8.45%.
Compound `CCCCCNC(=O)C1c2ccccc2Oc2ccccc21` has an inhibition of -8.91%.
Compound `Cc1ccc(C(=O)OC2CCCN(C)C2)cc1` (stereo not given) has an inhibition of -15%.
For `CC(C)CC(CCc1ccccc1)OS(N)(=O)=O` (stereo not given), the inhibition was -9.01%.
Work on `CC(C)(C)c1ccc(/C=C/C(=O)Nc2ncccn2)cc1` yielded an inhibition of -20.1%.
